Test results published in ChEMBL document CHEMBL2157971, “Antitumor agents 294. Novel E-ring-modified camptothecin-4β-anilino-4'-O-demethyl-epipodophyllotoxin conjugates as DNA topoisomerase I inhibitors and cytotoxic agents” (Bioorg Med Chem, 2012).
The source made the active and inactive calls. No cut-off for these calls is given here.

Tests used:
KB [1] = assay: Antiproliferative activity against human KB cells after 72 hrs by […] blue dye assay; format: functional, cell-based
How it was run: (§1)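 KB, etoposide-resistant KB/7D (kept in 7 µM etoposide), CPT-resistant KB CPT 100 (kept in 100 nM CPT) and revertant KB CPT 100rev cells, all grown in RPMI 1640 with 10% FBS. Log-phase cells seeded at 5000 cells/mL and exposed to a range of drug concentrations for 72 h. Growth read by […] blue dye assay; IC50 = 50% growth inhibition. Resistance ratio = KBCPT100 IC50 over KB IC50.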

[2] = Antiproliferative activity against human camptothecin-resistant KBCPT100 cells after 72 hrs by […] blue dye assay; format: functional, cell-based; settings: KBCPT100, 72 h; how it was run: as §1
[3] = Antiproliferative activity against human partially revertant camptothecin-resistant KBCPT100 cells after 72 hrs by […] blue dye assay; format: functional, cell-based; settings: KBCPT100, 72 h; how it was run: as §1
[4] = Antiproliferative activity against human VP16-resistant KB-7d cells overexpressing MRP after 72 hrs by […] blue dye assay; format: functional, cell-based; settings: KB7D; how it was run: as §1
[5] = Resistance ratio of IC50 for human camptothecin-resistant KBCPT100 cells to IC50 for human KB cells; format: functional; how it was run: as §1
[6] = molecular target: T1, DNA topoisomerase 1 (Homo sapiens) (UniProt P11387); assay: Inhibition of DNA topoisomerase 1 in human KB cells using [C14]thymidine assessed as protein-linked DNA breaks formation at 2.5 uM after 30 mins by […]; format: cell-based
T1 sequence (whole entry): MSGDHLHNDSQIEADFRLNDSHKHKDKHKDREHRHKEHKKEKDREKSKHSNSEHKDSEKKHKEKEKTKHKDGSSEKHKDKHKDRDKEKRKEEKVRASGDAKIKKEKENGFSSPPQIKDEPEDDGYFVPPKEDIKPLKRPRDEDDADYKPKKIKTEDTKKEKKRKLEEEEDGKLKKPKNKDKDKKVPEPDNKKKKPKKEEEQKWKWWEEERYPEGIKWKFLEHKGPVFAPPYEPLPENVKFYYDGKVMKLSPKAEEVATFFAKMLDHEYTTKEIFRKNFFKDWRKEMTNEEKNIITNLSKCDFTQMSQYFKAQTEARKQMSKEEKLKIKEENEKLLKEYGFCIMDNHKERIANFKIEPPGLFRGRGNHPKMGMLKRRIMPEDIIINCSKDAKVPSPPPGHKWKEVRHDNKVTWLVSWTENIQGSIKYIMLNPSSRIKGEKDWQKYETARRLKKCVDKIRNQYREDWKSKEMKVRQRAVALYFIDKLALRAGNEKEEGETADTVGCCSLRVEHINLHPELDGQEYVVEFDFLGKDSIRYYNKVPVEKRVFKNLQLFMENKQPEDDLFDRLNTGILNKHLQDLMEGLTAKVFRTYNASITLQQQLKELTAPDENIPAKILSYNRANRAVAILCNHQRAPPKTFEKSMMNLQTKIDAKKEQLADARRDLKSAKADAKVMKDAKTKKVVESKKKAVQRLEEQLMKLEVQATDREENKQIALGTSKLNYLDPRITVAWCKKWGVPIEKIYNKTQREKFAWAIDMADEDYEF
How it was run: (§2)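 KB cells labeled with [14C]thymidine for 24 h, then treated with compound (2.5 or 22.5 µM) at 37 °C. Protein-linked DNA breaks quantified by potassium-SDS co-precipitation.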

[7] = molecular target: T1, DNA topoisomerase 1 (Homo sapiens); assay: Inhibition of recombinant DNA topoismerase1-mediated cleavage activity at 25 uM after 15 mins by […]
How it was run: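 32P-labeled ON5/ON4 oligoduplex (50 fmol) incubated with purified recombinant topoisomerase I (220 fmol) ± compound (25 µM) at 37 °C for 15 min. Stopped with SDS (0.5% final), then proteinase K digestion (1 mg/mL final). Cleavage products resolved on 20% denaturing urea/polyacrylamide gel.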

[8] = molecular target: T1, DNA topoisomerase 1 (Homo sapiens); assay: Inhibition of recombinant DNA topoisomerase1-mediated topo1-linked DNA relegation activity at 25 uM after 30 mins by […]
How it was run: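 Suicide topo I cleavage complex pre-formed on radiolabeled oligoduplex. Religation started by adding 5 pmol of 13-mer ON6 with compound present, at 37 °C. 25-mer religation product resolved on 20% urea/polyacrylamide gel and quantified by phosphorimager.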

[9] = Inhibition of DNA topoisomerase 2-mediated [alpha32P]dCTP-labelled pBR322 cleavage up to 25 uM after 30 mins by agarose gel electrophoresis
[10] = Inhibition of DNA topoisomerase 2-mediated relegation activity at 250 uM after 30 mins by agarose gel electrophoresis
[11] = molecular target: T1, DNA topoisomerase 1 (Homo sapiens); assay: Inhibition of DNA topoisomerase 1 in human KB cells using [C14]thymidine assessed as protein-linked DNA breaks formation at 22.5 uM after 30 mins by […]; format: cell-based; how it was run: as §2
KB [12] = assay: Ratio of VP16 IC50 to compound IC50 for human KB cells; format: functional

SMILES: CC[C@@]1(O)C(=O)OCc2c1cc1n(c2=O)Cc2c-1nc1ccccc1c2/C=N\c1ccc(N[C@@H]2c3cc4c(cc3[C@@H](c3cc(OC)c(O)c(OC)c3)[C@H]3C(=O)OC[C@@H]32)OCO4)cc1
- IC50 (KB [1]): 24.5 nM
- IC50 [2]: 95 nM
- IC50 [3]: 44 nM
- IC50 [4]: 37.5 nM
- Ratio IC50 [5]: 2.8
- inhibition [6]: Active
- inhibition [7]: inactive
- inhibition [8]: Active
- inhibition [9]: inactive
- inhibition [10]: Active

SMILES: CC[C@@]1(O)C(=O)OCc2c1cc1n(c2=O)Cc2cc3ccccc3nc2-1 [CAMPTOTHECIN]
- IC50 (KB [1]): 8.8 nM
- IC50 [2]: 423 nM
- IC50 [3]: 24 nM
- IC50 [4]: 6.8 nM
- Ratio IC50 [5]: 48

SMILES: COc1cc([C@@H]2c3cc4c(cc3[C@@H](O[C@@H]3O[C@@H]5CO[C@@H](C)O[C@H]5[C@H](O)[C@H]3O)[C@H]3COC(=O)[C@H]23)OCO4)cc(OC)c1O [ETOPOSIDE]
- IC50 (KB [1]): 475 nM
- IC50 [2]: 336 nM
- IC50 [3]: 374 nM
- IC50 [4]: 55000 nM

SMILES: CC[C@@]1(O)C(=O)OCc2c1cc1n(c2=O)Cc2c-1nc1ccccc1c2/C=N\c1ccccc1N[C@@H]1c2cc3c(cc2[C@@H](c2cc(OC)c(O)c(OC)c2)[C@H]2C(=O)OC[C@@H]21)OCO3
- IC50 (KB [1]): 37 nM
- IC50 [2]: 112 nM
- IC50 [3]: 70 nM
- IC50 [4]: 70 nM
- Ratio IC50 [5]: 2.8
- inhibition [6]: Active
- inhibition [7]: inactive
- inhibition [8]: Active
- inhibition [9]: inactive
- inhibition [10]: Active

SMILES: CC[C@@](O)(C(=O)NC(C)C)c1cc2n(c(=O)c1CO)Cc1c-2nc2ccccc2c1/C=N\c1ccccc1N[C@@H]1c2cc3c(cc2[C@@H](c2cc(OC)c(O)c(OC)c2)[C@H]2C(=O)OC[C@@H]21)OCO3
- IC50 (KB [1]): 60 nM
- IC50 [2]: 206 nM
- IC50 [3]: 141 nM
- IC50 [4]: 61 nM
- Ratio IC50 [5]: 2.8
- fold change (FC) [11]: 7
- inhibition [7]: inactive
- inhibition [8]: Active
- inhibition [9]: inactive
- inhibition [10]: Active
- Ratio IC50 (KB [12]): 8

SMILES: CC[C@@](O)(C(=O)NC(C)C)c1cc2n(c(=O)c1CO)Cc1c-2nc2ccccc2c1/C=N\c1ccc(N[C@@H]2c3cc4c(cc3[C@@H](c3cc(OC)c(O)c(OC)c3)[C@H]3C(=O)OC[C@@H]32)OCO4)cc1
- IC50 (KB [1]): 42.5 nM
- IC50 [2]: 120 nM
- IC50 [3]: 57 nM
- IC50 [4]: 50 nM
- Ratio IC50 [5]: 2.8
- inhibition [6]: Active
- inhibition [7]: inactive
- inhibition [8]: Active
- inhibition [9]: inactive
- inhibition [10]: Active
- Ratio IC50 (KB [12]): 10
